For two compounds, minimal effective concentration results are on record in ChEMBL document CHEMBL1155564, “New antimicrobial flavanones from Physena madagascariensis” (2000).

What all share (type): functional
Conditions in all cases: read-out: MEC

In one assay the test system is Salmonella enterica. The assay can be described thus: Antimicrobial activity against Salmonella enterica after 16 hrs by microtiter plate assay. An outline of the steps: (§1)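 Broth microdilution in YPAD medium (1% yeast extract, 2% peptone, 2% dextrose, 40 μg/mL adenine). Wells were scored visually after 16 h. Clear wells were plated on YPAD agar for 16 h at room temperature; regrowth meant bacteriostatic, none meant bactericidal.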

Assay [1] relates to Staphylococcus epidermidis. As to the kind of experiment: Antimicrobial activity against Staphylococcus epidermidis after 16 hrs by microtiter plate assay. An outline of the steps:
as §1

Another assay has as its system Shigella sonnei. As to the kind of experiment: Antimicrobial activity against Shigella sonnei after 16 hrs by microtiter plate assay by microtiter plate assay. An outline of the steps:
as §1

The next assay relates to Staphylococcus aureus. The assay can be described thus: Antimicrobial activity against Staphylococcus aureus after 16 hrs by microtiter plate assay. An outline of the steps: as §1
For another assay, the system named is Enterococcus. As to the kind of experiment: Antimicrobial activity against Enterococcus after 16 hrs by microtiter plate assay. An outline of the steps:
as §1

The test system of the next assay is Klebsiella aerogenes. As to the kind of experiment: Antimicrobial activity against Enterobacter aerogenes after 16 hrs by microtiter plate assay. An outline of the steps: as §1
The test system of the next assay is Listeria monocytogenes. The assay can be described thus: Antimicrobial activity against Listeria monocytogenes after 16 hrs by microtiter plate assay. An outline of the steps:
as §1

The test system of the next assay is Escherichia coli. As to the kind of experiment: Antimicrobial activity against Escherichia coli after 16 hrs by microtiter plate assay. An outline of the steps:
as §1

Consider `C=C(C)CC[C@H](Cc1c(O)cc(O)c2c1O[C@H](c1ccc(O)cc1)CC2=O)C(=C)C` [REMANGIFLAVANONE A], for which the minimal effective concentration in the assay with Salmonella enterica was 125 µg/mL; in assay [1], 1.8 µg/mL; in the assay with Shigella sonnei it was 125 µg/mL; in the assay with Staphylococcus aureus, 3.75 µg/mL; in the assay on Enterococcus it was 7.5 µg/mL; in the assay on Klebsiella aerogenes it was 125 µg/mL. For the same compound, the minimal effective concentration in the assay on Listeria monocytogenes and with Escherichia coli was 125 µg/mL in each case.
On to `C=C(C)CC[C@H](Cc1c(O)cc(O)c2c1O[C@H](c1ccc(O)cc1O)CC2=O)C(=C)C` [REMANGIFLAVANONE B], for which the minimal effective concentration with Salmonella enterica was determined as 125 µg/mL; in assay [1], 1.8 µg/mL; in the assay with Shigella sonnei, 125 µg/mL; in the assay with Staphylococcus aureus, 1.8 µg/mL; in the assay on Enterococcus, 7.5 µg/mL; in the assay with Klebsiella aerogenes it was 125 µg/mL. The results for the minimal effective concentration with Listeria monocytogenes and in the assay on Escherichia coli were 1.8 µg/mL and 125 µg/mL, respectively.
